Experimental data taken from the RNAGym collection of RNA variant scans (doi:10.1126/science.aae0568).
Variants at the floor of the assay were thinned out.

B1: tRNA (parent)
chain: GUUCCGUUGGCGUAAUGGUAACGCGUCUCCCUCCUAAGGAGAAGACUGCGGGUUCGAGUCCCGUACGGAACG

Variants of: B1
Test: yeast fitness relative to wild type (ratio to wild type); higher = fitter; tRNA-Arg(CCU), competitive growth, 37 C, YPD
Method in brief: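 Variants of the tRNA-Arg(CCU) gene were chemically synthesised with a 3% per-site mutation rate across 69 sites and placed at the native genomic locus in Saccharomyces cerevisiae. Six parallel replicates of the pooled strains were competed in YPD at 37°C for 24 hours, and gene amplicons from the start and end populations were read by 100-nucleotide paired-end sequencing. Darwinian fitness relative to wild type was derived from changes in genotype frequencies. Genotypes required ≥ 100 starting reads, and estimates < 0.5 were set to 0.5.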

Compared with U35C A40U, U35G G58A is lower in yeast fitness: 0.856 for the first, 0.675 for the second.

First: U35G G58C
Second: A36C A37G C55A
The yeast fitness of the first is higher: 0.653 for the first, 0.534 for the second.

Compared with A36C A37C, U35C A36U is higher in yeast fitness: 0.54 for the first, 0.603 for the second.

Compared with U35C A70G, U35C A70U is higher in yeast fitness: 0.781 for the first, 0.812 for the second.

Compared with U35A G67C, A36C A40G is lower in yeast fitness: 0.657 for the first, 0.566 for the second.

Compared with U35C C46U C55G, U35A G68U is higher in yeast fitness: 0.507 for the first, 0.6 for the second.

Compared with U35G A43C, U35G A43U is higher in yeast fitness: 0.583 for the first, 0.707 for the second.

A36C G39A and U35C A42C G52C cannot be ordered by yeast fitness: at most 0.5 for the first, at most 0.5 for the second.

Going from A36C A37U G50C to U35G C49G A65C, the yeast fitness falls from 0.576 to at most 0.5.

Going from A36C C61A to A36C G38A U54C G58A, the yeast fitness falls from 0.523 to at most 0.5.

Going from U35C C60U C66U to U35G A45G, the yeast fitness rises from at most 0.5 to 0.669.

First: U35C A42U C62G
Second: U35C G51U C61U
The yeast fitness of the first is higher: 0.546 for the first, 0.53 for the second.

First: U35C C49G
Second: U35C U47A
The yeast fitness of the first is higher: 0.883 for the first, 0.734 for the second.

Compared with U35C C49G A70U, A36C G48A C66G is lower in yeast fitness: 0.563 for the first, at most 0.5 for the second.

Compared with U35G G63A G68C, A36C A57G is higher in yeast fitness: at most 0.5 for the first, 0.642 for the second.

Going from A36C A45U to U35C G48A, the yeast fitness rises from 0.591 to 0.937.

Going from U35C U54G to U35C U54A, the yeast fitness falls from 0.552 to at most 0.5.

First: U35C C60U
Second: A36C C49U
The yeast fitness of the first is lower: 0.546 for the first, 0.557 for the second.

First: A36C C49G
Second: A36C C49A
The yeast fitness of the first is lower: 0.56 for the first, 0.563 for the second.

First: U35C U47A C49U
Second: U35G U64C A70G
The yeast fitness of the first is higher: 0.603 for the first, at most 0.5 for the second.

First: A36C A45C C55G C62A G68A
Second: U35C A37U A43C C46U C49U G68A
The yeast fitness of the first is higher: 0.575 for the first, at most 0.5 for the second.

First: A36C C46A C49U
Second: U35G G52C G63A
The yeast fitness of the first is higher: 0.562 for the first, 0.551 for the second.

First: A36C C62U
Second: U35C A42G
The yeast fitness of the first is lower: 0.583 for the first, 0.761 for the second.

First: U35G A43G C46U
Second: U35C G44A C46G G50C U53A
The yeast fitness of the first is higher: 0.702 for the first, 0.583 for the second.

Going from A36C C61G A70C to A36C C62A G67A A70G, the yeast fitness falls from 0.569 to at most 0.5.

Going from U35G G56A to A36C A42U A43G A70G, the yeast fitness falls from 0.599 to at most 0.5.

First: U35C G48A C60A
Second: A36C G41C
The yeast fitness of the first is higher: 0.648 for the first, 0.579 for the second.

First: U35C A36U A40U C55U A57C
Second: U35G A40G A57G
The yeast fitness of the first is higher: 0.865 for the first, 0.548 for the second.

First: U35C U59C A69U
Second: A36C A69C
The yeast fitness of the first is higher: 0.749 for the first, 0.644 for the second.

First: U35C C61A
Second: U35C C61U
The yeast fitness of the first is lower: at most 0.5 for the first, 0.968 for the second.

Compared with U35C G48A C55U A70G, U35C A36C A40U C61G is lower in yeast fitness: 0.56 for the first, at most 0.5 for the second.

First: U35C A65G C66U
Second: A36C A70G
The yeast fitness of the first is higher: 0.675 for the first, 0.605 for the second.

First: A36C A70C
Second: A36C G44C G51C
The yeast fitness of the first is higher: 0.605 for the first, at most 0.5 for the second.

A36C A45C G48A G52C G68A and U35C A36C A40U C61G A69C A70C cannot be ordered by yeast fitness: at most 0.5 for the first, at most 0.5 for the second.

First: A36C G41A U53C
Second: U35C A42G C55A
The yeast fitness of the first is higher: 0.56 for the first, at most 0.5 for the second.

Compared with A36C A37C U53G A70C, U35G C55G C62U is lower in yeast fitness: 0.582 for the first, at most 0.5 for the second.

Going from U35A U47C to U35G A70U, the yeast fitness rises from 0.589 to 0.674.

Going from A36C A65C to U35C G58A, the yeast fitness rises from 0.601 to 0.77.

A36C A45C U54A A57U A65U and A36C C49U C55U C62G G68C cannot be ordered by yeast fitness: at most 0.5 for the first, at most 0.5 for the second.

First: U35C G41A A43C A57G
Second: U35C G56A
The yeast fitness of the first is lower: 0.501 for the first, 0.735 for the second.

Compared with U35C C55G A57G, U35C C55A A69U is lower in yeast fitness: 0.606 for the first, at most 0.5 for the second.

First: A36C G39C A65C
Second: U35G A57G
The yeast fitness of the first is lower: 0.598 for the first, 0.698 for the second.

First: U35C A57C G68C
Second: U35A U59A
The yeast fitness of the first is lower: at most 0.5 for the first, 0.591 for the second.

Going from U35A U59G to U35C G38U C46U C55G, the yeast fitness falls from 0.62 to at most 0.5.

First: A36C A40U A57C
Second: U35A U53C A57C
The yeast fitness of the first is higher: 0.52 for the first, at most 0.5 for the second.

Going from U35C A42C A43G to U35C C49U C66U, the yeast fitness rises from 0.617 to 0.681.

Going from U35C C46G to U35C C46U, the yeast fitness rises from 0.906 to 0.938.

U35C U47G C62U A65U and U35G A45C G56C cannot be ordered by yeast fitness: at most 0.5 for the first, at most 0.5 for the second.

U35C C60G C61U and A36C A37C A57C cannot be ordered by yeast fitness: at most 0.5 for the first, at most 0.5 for the second.

A36C C49G C61G C62G and U35C G52C cannot be ordered by yeast fitness: at most 0.5 for the first, at most 0.5 for the second.

Compared with A36C G41C C61U, A36C C55U A65C is higher in yeast fitness: at most 0.5 for the first, 0.632 for the second.

A36C A37G G56C and U35C A45G C49G G56A A65C cannot be ordered by yeast fitness: at most 0.5 for the first, at most 0.5 for the second.

Going from A36C A42U A43G G63C A69U to A36C A42C, the yeast fitness rises from at most 0.5 to 0.727.

Going from U35C G39C U47A to U35C A42C A43G G48A, the yeast fitness rises from at most 0.5 to 0.576.

First: A36C C55U U59A
Second: U35G A69U
The yeast fitness of the first is lower: at most 0.5 for the first, 0.769 for the second.

Compared with U35C U64G C66G, U35C A69U is higher in yeast fitness: at most 0.5 for the first, 0.949 for the second.

Compared with U35C A69C, U35C A36G A45C is lower in yeast fitness: 0.943 for the first, 0.825 for the second.

Compared with U35C A65U, U35C A65G is higher in yeast fitness: 0.739 for the first, 0.945 for the second.

First: U35C A37C
Second: A36C A57C G68A
The yeast fitness of the first is higher: 0.817 for the first, 0.541 for the second.

First: U35C A57C
Second: U35C A57G
The yeast fitness of the first is lower: 0.609 for the first, 0.739 for the second.

First: U35C C61A G67C
Second: U35C C55G
The yeast fitness of the first is lower: at most 0.5 for the first, 0.59 for the second.

Going from A36C C55A to A36C C55G, the yeast fitness rises from at most 0.5 to 0.556.

Going from U35G G68C to U35C C61A A69U, the yeast fitness falls from 0.619 to at most 0.5.

Compared with A36C C55U G68C A70G, U35C G41A A70G is higher in yeast fitness: at most 0.5 for the first, 0.689 for the second.

Going from A36C A43U U47A U54A to U35C A36C A45C, the yeast fitness rises from at most 0.5 to 0.522.

First: U35A U47C C49U C62A A69G
Second: U35C C49U G63C
The yeast fitness of the first is higher: 0.718 for the first, 0.548 for the second.

First: U35C C62A A69U
Second: U35G C49G U64A
The yeast fitness of the first is higher: 0.551 for the first, 0.525 for the second.

A36C A37G C49A A69U and U35G A45U A57C cannot be ordered by yeast fitness: at most 0.5 for the first, at most 0.5 for the second.

First: A36C C61U A65U
Second: U35C G39C
The yeast fitness of the first is lower: at most 0.5 for the first, 0.747 for the second.

First: U35C G51C C55U
Second: A36C
The yeast fitness of the first is lower: at most 0.5 for the first, 0.705 for the second.

U35C G48C C55U G56A and U35G A65G are the same in yeast fitness: 0.573 for the first, 0.573 for the second.

Going from U35C G67A to U35C G67C, the yeast fitness rises from 0.637 to 0.939.

First: U35C A45U G68A
Second: U35G C61G
The yeast fitness of the first is higher: 0.668 for the first, at most 0.5 for the second.

A36C A40G G48A A65U C66U A69U and U35G A42U A69C cannot be ordered by yeast fitness: at most 0.5 for the first, at most 0.5 for the second.

U35C A42C G52C U53C G68U and A36C A45U U47C G52C A65U G67C cannot be ordered by yeast fitness: at most 0.5 for the first, at most 0.5 for the second.

Compared with A36C A57C C61U A69C, U35G C46U is higher in yeast fitness: at most 0.5 for the first, 0.628 for the second.

U35C A40C C61G and U35C A43G U54C cannot be ordered by yeast fitness: at most 0.5 for the first, at most 0.5 for the second.

A36C A40U A70U and U35A U54G cannot be ordered by yeast fitness: at most 0.5 for the first, at most 0.5 for the second.

First: U35C U59A
Second: U35C A36G G58A G67A
The yeast fitness of the first is higher: 0.878 for the first, at most 0.5 for the second.

Compared with A36C A43C, U35G C49G G52C C62G A69C is lower in yeast fitness: 0.626 for the first, at most 0.5 for the second.

U35G U54A C62U G68A and A36C G44A A70C cannot be ordered by yeast fitness: at most 0.5 for the first, at most 0.5 for the second.

A36C A37C A65C and U35C A45C C49A cannot be ordered by yeast fitness: at most 0.5 for the first, at most 0.5 for the second.

First: U35G A43G U59A
Second: U35C G38A
The yeast fitness of the first is lower: 0.658 for the first, 0.891 for the second.

Work on U35C G41A yielded a yeast fitness of 0.882.
